Laboratory results reported in ChEMBL document CHEMBL3414516, “Novel pyridyl substituted 4,5-dihydro-[1,2,4]triazolo[4,3-a]quinolines as potent and selective aldosterone synthase inhibitors with improved in vitro metabolic stability” (J Med Chem, 2015).

Legend:
[1] = molecular target: T1, Steroid 17-alpha-hydroxylase/17,20 lyase (Homo sapiens, UniProt P05093); assay: Inhibition of human CYP17 expressed in Escherichia coli coexpressing human CYP17 and NADPH-P450 reductase
T1 sequence (P05093 whole entry): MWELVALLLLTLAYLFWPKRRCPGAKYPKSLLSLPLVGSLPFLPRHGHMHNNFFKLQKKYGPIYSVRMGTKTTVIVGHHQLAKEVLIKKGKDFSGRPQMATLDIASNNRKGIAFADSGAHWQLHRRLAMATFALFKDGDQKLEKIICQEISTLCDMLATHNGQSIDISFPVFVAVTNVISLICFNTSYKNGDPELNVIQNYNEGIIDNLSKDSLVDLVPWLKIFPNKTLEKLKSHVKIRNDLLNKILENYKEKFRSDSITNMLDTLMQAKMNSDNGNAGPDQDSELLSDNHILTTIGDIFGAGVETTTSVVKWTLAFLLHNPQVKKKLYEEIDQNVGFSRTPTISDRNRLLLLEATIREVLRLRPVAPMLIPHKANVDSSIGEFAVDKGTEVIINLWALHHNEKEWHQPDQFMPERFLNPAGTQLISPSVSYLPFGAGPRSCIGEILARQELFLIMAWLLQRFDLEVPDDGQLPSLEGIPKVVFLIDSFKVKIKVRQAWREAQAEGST

Homo sapiens = organism: Homo sapiens; assay: Selectivity index, ratio of IC50 for human CYP11B1 to IC50 human CYP11B2
Aromatase = molecular target: T2, Aromatase (Homo sapiens, UniProt P11511); assay: Inhibition of CYP19 in human placental microsomes using [1beta-3H]androstenedione substrate; design: species or system Placenta
T2 sequence (P11511 whole entry): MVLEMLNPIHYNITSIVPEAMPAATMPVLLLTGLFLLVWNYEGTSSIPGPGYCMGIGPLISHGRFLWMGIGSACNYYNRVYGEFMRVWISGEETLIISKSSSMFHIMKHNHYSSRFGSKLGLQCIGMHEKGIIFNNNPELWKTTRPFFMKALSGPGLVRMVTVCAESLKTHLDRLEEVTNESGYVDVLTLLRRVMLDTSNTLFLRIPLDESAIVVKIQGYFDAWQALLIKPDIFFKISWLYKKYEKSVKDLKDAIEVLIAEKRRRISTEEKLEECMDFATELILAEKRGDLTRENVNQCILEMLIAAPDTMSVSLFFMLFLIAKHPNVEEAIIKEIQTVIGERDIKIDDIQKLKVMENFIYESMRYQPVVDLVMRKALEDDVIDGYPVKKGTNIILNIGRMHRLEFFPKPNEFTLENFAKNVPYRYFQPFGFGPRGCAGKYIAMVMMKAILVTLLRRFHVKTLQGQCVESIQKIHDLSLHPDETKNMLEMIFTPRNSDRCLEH

[2] = molecular target: T3, Cytochrome P450 11B2, mitochondrial (Homo sapiens, UniProt P19099); assay: Inhibition of human CYP11B2 expressed in V79 MZh cells using [14C]-deoxycorticosterone substrate incubated for 6 hrs by HPTLC method; assay type: cell-based, V79MZh
T3 sequence (P19099 whole entry): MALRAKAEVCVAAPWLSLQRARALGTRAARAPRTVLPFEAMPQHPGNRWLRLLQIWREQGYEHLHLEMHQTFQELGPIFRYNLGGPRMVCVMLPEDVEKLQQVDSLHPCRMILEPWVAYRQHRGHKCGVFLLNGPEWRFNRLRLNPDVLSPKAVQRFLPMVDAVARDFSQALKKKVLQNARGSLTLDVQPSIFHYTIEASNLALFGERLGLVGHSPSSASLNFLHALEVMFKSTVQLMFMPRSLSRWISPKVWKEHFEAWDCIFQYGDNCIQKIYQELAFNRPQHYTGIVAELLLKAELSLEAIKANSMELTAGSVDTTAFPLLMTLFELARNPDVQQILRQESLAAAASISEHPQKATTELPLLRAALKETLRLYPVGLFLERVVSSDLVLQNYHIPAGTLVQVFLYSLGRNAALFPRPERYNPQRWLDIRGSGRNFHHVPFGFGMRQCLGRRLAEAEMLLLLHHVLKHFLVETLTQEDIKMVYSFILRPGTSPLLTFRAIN
How it was run: (§1)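 V79 MZh cells expressing human CYP11B1 or CYP11B2 were incubated 6 h with [¹⁴C]-deoxycorticosterone and inhibitor at various concentrations. Steroids were extracted with ethyl acetate, separated by HPTLC and quantified by phosphoimager.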

[3] = molecular target: T4, Cytochrome P450 11B1, mitochondrial (Homo sapiens, UniProt P15538); assay: Inhibition of human CYP11B1 expressed in V79 MZh cells using [14C]-deoxycorticosterone substrate incubated for 6 hrs by HPTLC method; assay type: cell-based, V79MZh; how it was run: as §1
T4 sequence (P15538 whole entry): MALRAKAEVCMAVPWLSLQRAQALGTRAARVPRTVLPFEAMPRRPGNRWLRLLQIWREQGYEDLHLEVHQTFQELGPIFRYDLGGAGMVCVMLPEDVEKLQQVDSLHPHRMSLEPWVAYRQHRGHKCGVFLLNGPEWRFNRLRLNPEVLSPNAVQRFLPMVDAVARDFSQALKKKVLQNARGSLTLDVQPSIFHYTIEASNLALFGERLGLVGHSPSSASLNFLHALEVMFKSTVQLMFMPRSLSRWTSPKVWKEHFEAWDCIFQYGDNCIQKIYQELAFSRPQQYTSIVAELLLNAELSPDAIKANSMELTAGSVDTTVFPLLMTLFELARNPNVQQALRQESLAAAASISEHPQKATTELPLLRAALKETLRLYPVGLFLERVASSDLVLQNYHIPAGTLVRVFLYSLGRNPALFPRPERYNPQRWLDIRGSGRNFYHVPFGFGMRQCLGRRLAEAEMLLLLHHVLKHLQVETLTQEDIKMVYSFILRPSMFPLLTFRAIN

[4] = Half life in human hepatic microsomes at 1 uM in presence of NADPH system by LC-MS/MS method; assay type: ADME, Microsome; conditions: liver microsomes
How it was run: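 Pooled mixed-gender human liver microsomes at 0.5 mg/mL final protein in potassium phosphate–MgCl₂ buffer (100 mM, pH 7.4). Compound at 1 μM final with NADPH system, 37 °C. Samples at 2, 5, 15, 30 and 45 min, quenched with acetonitrile, vortexed, centrifuged, and supernatant analysed by LC–MS/MS.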

Row | Structure (SMILES) | IC50 [1] | Ratio IC50 (Homo sapiens) | IC50 (Aromatase) | IC50 [2] | IC50 [3] | half-life at 1 µM [4]
1 | Fc1cc2c(cc1-c1cccnc1)CCc1nncn1-2 | > 10 µM | 32 | > 10 µM |  |  | 
2 | Fc1cc(-c2cccnc2)cc2c1-n1c(nnc1-c1ccncc1)CC2 | > 10 µM |  | > 10 µM | > 10 µM | > 10 µM | 
3 | Fc1cc2c(cc1-c1cccnc1)CCc1nnc(-c3ccncc3)n1-2 | > 10 µM |  | > 10 µM | > 10 µM | > 10 µM | 
4 | Cc1nnc2n1-c1c(F)cc(-c3cncc(-c4ccccc4)c3)cc1CC2 | > 10 µM | 60 | > 10 µM |  |  | 
5 | Cc1c(F)cncc1-c1cc(F)c2c(c1)CCc1nnc(C)n1-2 | > 10 µM | 232 | > 10 µM | 0.0195 µM | 4.52 µM | 
6 | CC(=O)c1cncc(-c2cc(F)c3c(c2)CCc2nnc(C)n2-3)c1 | > 10 µM | 78 | > 10 µM |  |  | 
7 | Fc1cc2c(cc1-c1cccnc1)CCc1nnc(-c3ccccc3)n1-2 | > 10 µM |  | > 10 µM | > 10 µM | > 10 µM | 
8 | CCc1nnc2n1-c1c(F)cc(-c3cccnc3)cc1CC2 | > 10 µM |  | > 10 µM | 0.542 µM | > 10 µM | 
9 | Cc1nnc2n1-c1c(F)cc(-c3cccnc3)cc1CC2 | > 10 µM | 272 | > 10 µM |  |  | > 2 h
10 | Fc1cc2c(cc1-c1cccnc1)CCc1nnc(Cc3ccccc3)n1-2 | > 10 µM |  | > 10 µM | 4.35 µM | > 10 µM | 
11 | Fc1cc(-c2cccnc2)cc2c1-n1c(nnc1-c1ccccc1)CC2 | > 10 µM |  | > 10 µM | > 10 µM | > 10 µM | 
12 | Fc1cncc(-c2cc(F)c3c(c2)CCc2nncn2-3)c1 | > 10 µM |  | > 10 µM | 0.335 µM | > 10 µM | 
13 | CCc1nnc2n1-c1cc(F)c(-c3cccnc3)cc1CC2 | > 10 µM |  | > 10 µM | 0.979 µM | > 10 µM | 
